Legend:
[1] = molecular target: Prostaglandin E2 receptor EP2 subtype (Rattus norvegicus, UniProt Q62928); assay: Displacement of [3H]PGE2 from rat EP2 receptor expressed in HEK293-EBNA cells by scintillation counting; format: cell-based
Summary of the method: (§1)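 Radioligand binding on membranes from HEK 293(EBNA) clonal lines overexpressing each prostanoid receptor, using the respective 3H-prostaglandin or thromboxane ligand; EP4 binding also run with 10% human serum; Ki as means of at least three experiments (rEP2, rEP3 n = 1).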

[2] = molecular target: T1, Prostaglandin D2 receptor (Homo sapiens, UniProt Q13258); assay: Displacement of [3H]PGD2 from human DP1 receptor expressed in HEK293-EBNA cells by scintillation counting; format: cell-based; summary of the method: as §1
T1 sequence (Q13258 whole entry): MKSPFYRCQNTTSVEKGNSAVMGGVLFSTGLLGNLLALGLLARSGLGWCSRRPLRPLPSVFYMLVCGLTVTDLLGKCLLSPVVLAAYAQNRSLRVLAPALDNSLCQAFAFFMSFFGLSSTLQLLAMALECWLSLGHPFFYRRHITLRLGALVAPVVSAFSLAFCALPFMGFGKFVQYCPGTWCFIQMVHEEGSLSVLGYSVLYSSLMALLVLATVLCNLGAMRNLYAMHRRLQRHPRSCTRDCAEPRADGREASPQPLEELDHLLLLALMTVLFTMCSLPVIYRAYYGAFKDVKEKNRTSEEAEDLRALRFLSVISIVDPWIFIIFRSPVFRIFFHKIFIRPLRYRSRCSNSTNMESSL

[3] = molecular target: T2, Prostaglandin E2 receptor EP4 subtype (Homo sapiens, UniProt P35408); assay: Antagonist activity at human EP4 receptor expressed in HEK293 cells assessed as inhibition of PGE2-induced cAMP accumulation by scintillation proximity assay in presence of 10% human serum; format: functional, cell-based
Summary of the method: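 Functional EP4 assay in the same HEK 293(EBNA) clonal line overexpressing human EP4; inhibition of PGE2-induced cAMP accumulation, run in presence of 10% human serum to gauge serum protein binding; IC50 values are means of at least three experiments.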

[4] = molecular target: T2, Prostaglandin E2 receptor EP4 subtype; assay: Activity at EP4 receptor in human whole blood assessed as blockade of inhibition of TNF-alpha-induced IP10 release; format: functional, tissue-based
Summary of the method: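 Human whole blood; TNF-alpha-stimulated IP-10 release, suppressed by the selective EP4 agonist L-902688 (used in place of PGE2); antagonism measured as reversal of that suppression; IC50.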

[5] = molecular target: T3, Prostaglandin E2 receptor EP3 subtype (Homo sapiens, UniProt P43115); assay: Displacement of [3H]PGE2 from human EP3 receptor expressed in HEK293-EBNA cells by scintillation counting; format: cell-based; summary of the method: as §1
T3 sequence (P43115 whole entry): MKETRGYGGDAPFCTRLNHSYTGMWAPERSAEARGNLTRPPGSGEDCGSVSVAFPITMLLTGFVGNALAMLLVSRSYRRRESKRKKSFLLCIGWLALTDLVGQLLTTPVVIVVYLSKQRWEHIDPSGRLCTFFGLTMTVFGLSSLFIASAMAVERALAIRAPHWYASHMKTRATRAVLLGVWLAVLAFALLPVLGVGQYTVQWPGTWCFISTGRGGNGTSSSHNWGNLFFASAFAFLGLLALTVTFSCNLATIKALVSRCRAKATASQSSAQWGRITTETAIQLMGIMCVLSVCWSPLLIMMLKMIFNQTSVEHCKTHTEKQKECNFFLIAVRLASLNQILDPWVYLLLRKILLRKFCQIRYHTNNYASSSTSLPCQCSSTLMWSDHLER

Rattus norvegicus [6] = assay: Analgesic activity in po dosed Sprague-Dawley rat assessed as inhibition of carrageenan-induced mechanical hyperalgesia
Rattus norvegicus [7] = assay: Gastrointestinal toxicity in Sprague-Dawley rat assessed as urinary excretion of 51Cr-EDTA at 3 to 30 mg/kg/day, po once daily for 5 days; format: organism-based, Urine; design: route oral; conditions: in vivo, 120 h
Summary of the method: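 Male SD rats dosed orally once daily in 0.5% methocel (3, 10, 30 mg/kg for 5 days, or 5 mg/kg for 3 days); single oral 51Cr-EDTA given on day 4 or day 2 respectively; urinary 51Cr excretion as GI permeability index; n = 5/group treated, 4 vehicle; 1-way ANOVA/Dunnett's.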

[8] = Oral bioavailability in Beagle dog at 5 mg/kg; format: ADME, organism-based, Canis lupus familiaris; conditions: in vivo
Summary of the method: (§2)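 Overnight-fasted animals dosed po in 0.5% methocel or iv in 60% PEG 200; plasma from serial blood samples stored at -10 °C, protein-precipitated with equal volume acetonitrile/0.1% formic acid, analysed by LC/MS/MS with internal standard against spiked blank-plasma standards; Cmax from po data, half-life from iv data.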

[9] = molecular target: Prostaglandin F2-alpha receptor (Homo sapiens, UniProt P43088); assay: Displacement of [3H]PGF2alpha from human FP receptor expressed in HEK293-EBNA cells by scintillation counting; format: cell-based; summary of the method: as §1
[10] = molecular target: Prostaglandin E2 receptor EP4 subtype (Rattus norvegicus, UniProt P43114); assay: Displacement of [3H]PGE2 from rat EP4 receptor expressed in HEK293-EBNA cells by scintillation counting; format: cell-based; summary of the method: as §1
[11] = Plasma clearance in C57BL/6 mouse at 20 mg/kg, po and 5 mg/kg, iv; format: ADME, organism-based; summary of the method: as §2
[12] = Half life in Sprague-Dawley rat at 5 mg/kg, iv; format: ADME, organism-based; design: dose 5 mg/kg, route intravenous; conditions: in vivo; summary of the method: as §2
[13] = molecular target: T2, Prostaglandin E2 receptor EP4 subtype; assay: Antagonist activity at human EP4 receptor expressed in HEK293 cells assessed as inhibition of PGE2-induced cAMP accumulation by scintillation proximity assay; format: functional, cell-based
Summary of the method: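 HEK 293 cells; inhibition of PGE2-induced cAMP accumulation measured, with and without 10% human serum; means of at least three experiments.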

[14] = molecular target: T4, Prostaglandin E2 receptor EP1 subtype (Homo sapiens, UniProt P34995); assay: Displacement of [3H]PGE2 from human EP1 receptor expressed in HEK293-EBNA cells by scintillation counting; format: cell-based; summary of the method: as §1
T4 sequence (P34995 whole entry): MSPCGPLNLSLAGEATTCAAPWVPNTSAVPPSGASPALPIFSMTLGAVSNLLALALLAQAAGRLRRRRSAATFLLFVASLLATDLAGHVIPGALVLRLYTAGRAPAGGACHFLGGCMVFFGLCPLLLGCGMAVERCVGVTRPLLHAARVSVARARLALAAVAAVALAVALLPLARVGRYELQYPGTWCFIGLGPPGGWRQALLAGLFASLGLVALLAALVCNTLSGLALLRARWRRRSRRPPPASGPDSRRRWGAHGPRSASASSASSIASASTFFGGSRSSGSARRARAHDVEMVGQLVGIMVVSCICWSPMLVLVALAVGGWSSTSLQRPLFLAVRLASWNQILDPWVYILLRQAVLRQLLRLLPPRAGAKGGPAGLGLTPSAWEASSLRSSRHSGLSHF

[15] = Cmax in Beagle dog at 5 mg/kg, po; format: ADME, organism-based, Canis lupus familiaris; design: dose 5 mg/kg, route oral; conditions: in vivo; summary of the method: as §2
[16] = Plasma clearance in Sprague-Dawley rat at 20 mg/kg, po and 5 mg/kg, iv; format: ADME, organism-based; summary of the method: as §2
Prostacyclin receptor = Prostacyclin receptor (Homo sapiens, UniProt P43119); assay: Displacement of [3H]iloprost from human IP receptor expressed in HEK293-EBNA cells by scintillation counting; format: cell-based; summary of the method: as §1
[17] = Oral bioavailability in C57BL/6 mouse at 20 mg/kg; format: ADME, organism-based; conditions: in vivo; summary of the method: as §2
Cynomolgus monkey = assay: Volume of distribution at steady state in cynomolgus monkey at 5 mg/kg, po and 1 mg/kg, iv; format: ADME, organism-based, Macaca fascicularis; conditions: in vivo; summary of the method: as §2

T2 sequence (P35408 whole entry): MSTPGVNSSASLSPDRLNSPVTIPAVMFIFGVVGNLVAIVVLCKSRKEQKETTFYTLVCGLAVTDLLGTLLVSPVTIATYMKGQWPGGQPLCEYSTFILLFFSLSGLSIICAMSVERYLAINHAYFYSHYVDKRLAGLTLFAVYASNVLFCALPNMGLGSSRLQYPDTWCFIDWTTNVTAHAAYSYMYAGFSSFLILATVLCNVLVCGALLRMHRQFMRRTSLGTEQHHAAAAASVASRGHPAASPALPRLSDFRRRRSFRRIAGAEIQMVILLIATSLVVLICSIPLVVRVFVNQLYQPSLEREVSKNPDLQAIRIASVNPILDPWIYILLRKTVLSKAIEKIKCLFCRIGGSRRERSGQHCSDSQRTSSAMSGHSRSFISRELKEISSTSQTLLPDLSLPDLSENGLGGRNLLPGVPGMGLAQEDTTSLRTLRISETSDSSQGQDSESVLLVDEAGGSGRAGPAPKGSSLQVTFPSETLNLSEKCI
Chain of Prostaglandin F2-alpha receptor (P43088 whole entry): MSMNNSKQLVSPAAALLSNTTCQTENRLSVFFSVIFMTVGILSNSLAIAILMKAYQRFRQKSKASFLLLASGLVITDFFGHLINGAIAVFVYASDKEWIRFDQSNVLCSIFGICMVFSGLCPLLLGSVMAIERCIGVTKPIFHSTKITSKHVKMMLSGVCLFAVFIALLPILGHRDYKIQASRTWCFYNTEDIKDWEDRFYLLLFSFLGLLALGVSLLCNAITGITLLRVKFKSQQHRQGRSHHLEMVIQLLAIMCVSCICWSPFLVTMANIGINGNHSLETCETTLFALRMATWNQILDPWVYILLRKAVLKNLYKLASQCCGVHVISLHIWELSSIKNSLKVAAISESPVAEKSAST
Chain of Prostaglandin E2 receptor EP2 subtype (Q62928 whole entry): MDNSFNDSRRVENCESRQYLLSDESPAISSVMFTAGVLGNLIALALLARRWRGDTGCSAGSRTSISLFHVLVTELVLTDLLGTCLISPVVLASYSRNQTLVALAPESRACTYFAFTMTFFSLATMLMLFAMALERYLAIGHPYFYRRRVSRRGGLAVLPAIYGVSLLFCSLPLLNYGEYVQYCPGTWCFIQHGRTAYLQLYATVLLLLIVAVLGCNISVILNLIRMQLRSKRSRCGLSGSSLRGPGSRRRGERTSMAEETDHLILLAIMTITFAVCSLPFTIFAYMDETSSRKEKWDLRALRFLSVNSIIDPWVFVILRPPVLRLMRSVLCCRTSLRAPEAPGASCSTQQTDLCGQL
Chain of Prostacyclin receptor (P43119 whole entry): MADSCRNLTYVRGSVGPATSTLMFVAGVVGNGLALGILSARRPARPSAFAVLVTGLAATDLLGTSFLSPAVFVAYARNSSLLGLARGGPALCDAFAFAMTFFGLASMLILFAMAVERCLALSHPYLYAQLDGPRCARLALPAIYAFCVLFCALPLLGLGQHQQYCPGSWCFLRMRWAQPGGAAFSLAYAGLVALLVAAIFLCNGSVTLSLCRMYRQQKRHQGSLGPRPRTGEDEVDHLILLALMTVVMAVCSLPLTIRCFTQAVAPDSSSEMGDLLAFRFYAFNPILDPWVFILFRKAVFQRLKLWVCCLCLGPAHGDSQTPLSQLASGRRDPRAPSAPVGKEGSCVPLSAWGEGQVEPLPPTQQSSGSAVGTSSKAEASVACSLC
Chain of Prostaglandin E2 receptor EP4 subtype (Rattus norvegicus, UniProt P43114) (P43114 whole entry): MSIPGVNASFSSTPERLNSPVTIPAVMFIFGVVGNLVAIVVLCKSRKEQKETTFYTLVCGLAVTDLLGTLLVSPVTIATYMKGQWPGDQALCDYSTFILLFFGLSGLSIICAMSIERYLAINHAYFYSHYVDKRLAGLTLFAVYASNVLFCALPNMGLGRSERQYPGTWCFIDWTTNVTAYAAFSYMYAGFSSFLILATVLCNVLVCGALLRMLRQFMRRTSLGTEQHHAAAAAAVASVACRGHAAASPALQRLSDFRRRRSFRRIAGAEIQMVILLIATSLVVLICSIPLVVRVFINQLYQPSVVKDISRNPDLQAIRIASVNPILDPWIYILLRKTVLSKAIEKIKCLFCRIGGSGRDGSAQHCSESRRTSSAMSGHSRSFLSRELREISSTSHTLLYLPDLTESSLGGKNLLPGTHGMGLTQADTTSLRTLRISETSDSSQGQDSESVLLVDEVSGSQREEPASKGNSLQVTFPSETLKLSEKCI

Ki [1]: 7200 nM | Ki [2]: > 3900 nM | IC50 [3]: 2.9 nM | IC50 [4]: 11 nM | Ki [5]: > 7900 nM | EC50 (Rattus norvegicus [6]): 250 nM | bioavailability [8]: 32% | Ki [9]: > 24000 nM | Ki [10]: 0.7 nM | clearance [11]: 23 mL/min/kg | half-life [12]: 4.5 h | IC50 [13]: 2.5 nM | Ki [14]: > 5600 nM | Cmax [15]: 3.3 µM | clearance [16]: 9.2 mL/min/kg | Ki (Prostacyclin receptor): > 22000 nM | bioavailability [17]: 21% | Vdss (Cynomolgus monkey): 7.9 L/kg
SMILES: Cc1sc(C)c(C(=O)NC2(c3ccc(C(=O)O)cc3)CC2)c1Cc1ccc(C(F)(F)F)cc1
ED50 (Rattus norvegicus [6]; po): 0.36 mg/kg | Activity (Rattus norvegicus [7]): Non-toxic
